Screens deposited in PubChem BioAssay by several laboratories.
NR2E3 ag-1 = agonists of human NR2E3 nuclear receptor | Q9Y5X4 | actives 0.35% (n = 360,000) | CHO-S Gal4-NCOR/VP16-NR2E3 two-hybrid, luciferase | AID 602229 | inhibition of corepressor binding, % at 3.98 µM;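 active = inhibition above the mean of all tested compounds plus 3 SD, cut at about 70% in these data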;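 note: 0% = DMSO with NR2E3 transfected cells and 100% = cells lacking NR2E3 construct; higher means lower luciferase signal from less NR2E3 corepressor binding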
Target sequence (Q9Y5X4 whole entry, looked up, the tested form may be a part): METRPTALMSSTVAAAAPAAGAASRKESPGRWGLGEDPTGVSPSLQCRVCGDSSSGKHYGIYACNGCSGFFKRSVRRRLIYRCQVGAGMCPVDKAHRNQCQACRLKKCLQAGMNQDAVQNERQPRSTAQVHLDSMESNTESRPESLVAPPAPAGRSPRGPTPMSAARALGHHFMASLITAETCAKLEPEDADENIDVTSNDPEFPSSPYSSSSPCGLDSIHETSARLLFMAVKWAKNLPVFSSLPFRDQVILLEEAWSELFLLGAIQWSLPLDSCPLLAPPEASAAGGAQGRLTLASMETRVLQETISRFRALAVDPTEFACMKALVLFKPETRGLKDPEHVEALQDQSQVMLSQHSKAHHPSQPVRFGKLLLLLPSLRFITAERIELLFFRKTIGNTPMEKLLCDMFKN
NR2E3 ag-2 = NR2E3 (human) agonism | Q9Y5X4 | GST-NR2E3/biotin-RetCOR TR-FRET, 1536-well | inhibition of corepressor binding, % at 4.78 µM | actives 0.12% (n = 320,000);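 active = percent inhibition above the cutoff of mean plus 3 SD of all tested compounds, set per screening campaign, cut at about 20% in these data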;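 note: 0% = DMSO wells and 100% = biotin wells as full block of FRET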
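Format: 1536-well format; test system: GST-NR2E3 and biotin-RetCOR proteins; read-out basis: percent inhibition of TR-FRET ratio; timing: 5 h incubation at 4 °C; detection: time-resolved FRET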
NR1D1 modulator = Rev-erb alpha (human) modulation; P20393; Rev-erbα–FITC-DNA binding, fluorescence polarization, 90 min; activity, % at 10 µM; actives 0.79% (n = 370,000); AID 1259318;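 active = activity above about 14%, limit read from the data; passing the limit was not always enough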;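 note: 0% = DMSO wells with 35 nM protein and 100% = DMSO wells with 750 nM protein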
PG9 Ab binder = PG9 antibody binding by small molecule. TR-FRET gp120-PG9 antibody binding. actives 0.43% (n = 360,000). inhibition, % at 6.7 µM; in the data active = inhibition above about 8.5%
NR2E3 ag conf = NR2E3 agonism confirmed in two-hybrid assay. shares compounds with NR2E3 ag-1. CHO-S mammalian two-hybrid NR2E3-NCOR, luciferase luminescence. inhibition, % at 3.98 µM. actives 51% (n = 2,300);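 active = average inhibition above a cutoff equal to the mean inhibition of all tested compounds plus one SD, cut at about 70% in these data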;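 note: 0% = DMSO in NR2E3 cells and 100% = DMSO in cells lacking NR2E3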
VP16 counter = GAL4-VP16 reporter inhibition in NR2E3 agonist counterscreen; inhibition, % at 3.98 µM; AID 624379; CHO-S GAL4-VP16 luciferase reporter, luminescence; shares compounds with NR2E3 ag-1; actives 29% (n = 2,300);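 active = mean inhibition above a cutoff equal to the average over all tested compounds plus one standard deviation, cut at about 70% in these data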;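 note: luciferase from a UAS reporter driven by GAL4-VP16 transactivation; 0% = DMSO with VP16-transfected cells and 100% = DMSO with cells lacking VP16; higher means less reporter light so more repression of VP16 activity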
Numbers without * were called inactive; nt = no result given. Shown are actives, neighbours in structure and some others; about 1.4% of the full set was active somewhere.

SMILES | NR2E3 ag-1 | NR2E3 ag-2 | NR1D1 modulator | PG9 Ab binder | NR2E3 ag conf | VP16 counter
Cc1ccccc1Cn1ccc(NC(=O)c2cc3nc(-c4ccco4)cc(C(F)(F)F)n3n2)n1 | -20 | -1 | 0 | 0 | nt | nt
CC(=O)Nc1sc2c(c1-c1nc3ccccc3s1)CNC2 | nt | nt | -9 | nt | nt | nt
O=C(O)c1nc2nc(Cl)c(Cl)nc2[nH]1 | -49 | -3 | 2 | 0 | nt | nt
Cc1ccc(-n2ncc3c2CCCC3NC(=O)c2ocnc2C)cc1C (stereo not drawn) | 101* | 2 | -7 | -2 | 90* | 80*
Cc1cccn2c(=O)c3cc(C(=O)O)n(C)c3nc12 | 16 | 0 | -5 | 1 | nt | nt
CC(=O)/C(=N/Nc1cccc(Cl)c1)N1CCOCC1 | 64 | 6 | 3 | -2 | 7 | -18
COc1ccc(CNC(=O)c2sccc2-c2ccccc2)cc1OC | 58 | 0 | 0 | 0 | 28 | 30
CC(=O)N1CC(C)Sc2ccc(S(=O)(=O)NCc3ccc(F)cc3)cc21 (stereo not drawn) | 27 | 3 | 0 | 1 | nt | nt
CCc1ccc(CNC(=O)c2cc3c(C)nc4ccccc4c3o2)cc1 | 94* | -4 | 0 | -2 | 95* | 87*
O=C(NCc1ccc(C(F)(F)F)cc1)C1CC(c2ccc(C(F)(F)F)cc2)=NO1 (stereo not drawn) | 81* | 2 | -2 | 0 | 81* | 60
CCn1c2c(c(=N)c3c1CCC3)CCCC2 | -18 | 2 | -5 | 1 | nt | nt
CCC(Sc1nc(C)cc(=O)[nH]1)C(=O)Nc1sc2c(c1C#N)CCCC2 (stereo not drawn) | 88* | 1 | 4 | 0 | 76* | 53
COC(=O)C12OCC34C(CC5C(C)=C(O)C(=O)CC5(C)C3C(O)C1O)OC(=O)C(OC(=O)C=C(C)C)C24 (stereo not drawn) | 103* | nt | 2 | -1 | 99* | 98*
Cc1ccc(-n2c(C)cc(C(=O)COc3cccnc3[N+](=O)[O-])c2C)cc1 | 68 | -2 | 0 | -1 | 29 | 50
CN(C)c1cccc(/C=C2\CC3(OC(=O)c4ccccc4)CCCN2C3)c1 (stereo not drawn) | nt | nt | 5 | nt | nt | nt
Fc1ccc2[nH]c3c(N4CCN(c5ccccc5)CC4)ncnc3c2c1 | 80* | 1 | -1 | 2 | 96* | 80*
O=C(CCN1C(=O)S/C(=C\c2ccc(Cl)cc2)C1=O)Nc1ccc(C(=O)O)cc1 | -20 | 2 | 1 | -4 | nt | nt
CCC(c1nnnn1-c1c(C)cccc1C)N1CCN(c2ccc(C(F)(F)F)cc2[N+](=O)[O-])CC1 (stereo not drawn) | 53 | nt | nt | nt | 5 | 10
COc1ccccc1C(=O)Nc1nc2ccccc2[nH]1 | 82* | 0 | -3 | 0 | 77* | 42
COc1cccc(-c2cc(=O)c3cc(NC(=O)c4ccc(Cl)cc4)ccc3[nH]2)c1 | 6 | 0 | -16 | -1 | nt | nt
CN(C(=O)COc1ccccc1C(=O)NCCOc1ccccc1)c1ccccc1 | 77* | 7 | -2 | 0 | 80* | 68
O=C1C[C@H](C(=O)Nc2ccc(Cl)cc2)[C@@H](c2ccccc2)O1 | nt | nt | -1 | nt | nt | nt
CCOC(=O)[C@@]12CN(C(=O)OC(C)(C)C)CC=C1N(Cc1ccc(OC)cc1)C(=O)[C@H]2CC(=O)NCCC(C)C | nt | nt | -2 | nt | nt | nt
Cc1nc(NC(=O)c2cccc(-c3cc4ccccc4oc3=O)c2)ccc1Br | -112 | -7 | 19 | 0 | nt | nt
O=C(NCCc1ccccc1)OCc1cn(Cc2ccc(F)c(F)c2)nn1 | nt | nt | 4 | nt | nt | nt
Cc1nc2cc3c(=O)n(C)cnc3cc2n1Cc1ccccc1 | 27 | nt | -5 | 2 | nt | nt
O=C(Nc1nc2ncccn2c1-c1ccc(F)c(F)c1)c1ccccc1 | nt | nt | -6 | nt | nt | nt
O=S1(=O)C=CCN1Cc1cn(Cc2cccc(C(F)(F)F)c2)nn1 | nt | nt | -2 | nt | nt | nt
O=C(NC(=O)N1CCN(c2cccc(Cl)c2)CC1)c1ccccc1 | 51 | -2 | -2 | -1 | 85* | 35
